Measurements reported in ChEMBL document CHEMBL1157779, “Merging the structural motifs of functionalized amino acids and alpha-aminoamides: compounds with significant anticonvulsant activities” (J Med Chem, 2010).
The source made the active and inactive calls. No cut-off for these calls is given here.

What was measured:
[1] = system: Mus musculus; test: Anticonvulsant activity in ip dosed albino mouse assessed as inhibition of maximal electroshock-induced seizures after 4 hrs; type: functional
In short: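 Male albino Carworth Farms No. 1 mice given compound ip; maximal electroshock applied and protection scored as blockade of hind limb extension; identification screening, then ED50 (mg/kg) from quantitative testing for active compounds.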

[2] = system: Mus musculus; test: Anticonvulsant activity in ip dosed albino mouse assessed as inhibition of maximal electroshock-induced seizures after 0.5 hrs; type: functional
[3] = system: Mus musculus; test: (§1) Toxicity in ip dosed albino mouse after 0.5 hrs by rotarod test; type: organism-based; conditions: in vivo, 0.5 h
[4] = system: Rattus norvegicus; test: Anticonvulsant activity in po dosed Sprague-Dawley albino rat assessed as inhibition of maximal electroshock-induced seizures after 4 hrs; type: functional
In short: (§2)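 Male albino Sprague-Dawley rats dosed orally; maximal electroshock seizures, protection scored as blockade of hind limb extension, tested at set times after dosing; ED50 in mg/kg from quantitative evaluation for active compounds.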

[5] = system: Rattus norvegicus; test: Anticonvulsant activity in po dosed Sprague-Dawley albino rat assessed as inhibition of maximal electroshock-induced seizures; type: functional; in short: as §2
[6] = system: Rattus norvegicus; test: (§3) Behavioral toxicity in po dosed Sprague-Dawley albino rat after 4 hrs; type: organism-based; conditions: in vivo, 4 h
In short: (§4)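 Oral dosing in male albino Sprague-Dawley rats with behavioral toxicity observation at set times after dosing, doses up to 500 mg/kg.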

[7] = species on record: Rattus norvegicus; test: Protective index, ratio of TD50 for Sprague-Dawley albino rat to anticonvulsant ED50 for Sprague-Dawley albino rat; type: functional
In short: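 Rat, oral: behavioral-toxicity TD50 divided by MES ED50, both in mg/kg.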

[8] = system: Mus musculus; test: Anticonvulsant activity in albino mouse assessed as protection against subcutaneous metrazole-induced seizures up to 300 mg/kg, ip after 0.5 hrs; type: functional, organism-based; parameters: dose 300 mg/kg
In short: (§5)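 Male albino Carworth Farms No. 1 mice dosed ip under NIH Anticonvulsant Screening Program; subcutaneous Metrazol seizure challenge at 0.5 and 4 h after doses up to 300 mg/kg.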

[9] = system: Mus musculus; test: Anticonvulsant activity in albino mouse assessed as protection against subcutaneous metrazole-induced seizures up to 300 mg/kg, ip after 4 hrs; type: functional, organism-based; parameters: dose 300 mg/kg; in short: as §5
[10] = as §1; type: organism-based; conditions: albino, in vivo
[11] = system: Mus musculus; test: Anticonvulsant activity in ip dosed albino mouse assessed as protection against subcutaneous metrazole-induced seizures; type: functional
In short: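 Subcutaneous Metrazol seizure model in male albino Carworth Farms No. 1 mice, ip dosing. Doses up to 300 mg/kg tested at two time points (0.5 and 4 h).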

[12] = Behavioral toxicity in po dosed Sprague-Dawley albino rat; type: organism-based; conditions: Sprague-Dawley, in vivo
[13] = system: Mus musculus; test: Antiinflammatory activity in albino mouse assessed as reduction in formalin-induced late inflammation at 16 mg/kg, ip; type: functional, organism-based; parameters: dose 16 mg/kg
[14] = system: Mus musculus; test: Anticonvulsant activity in ip dosed albino mouse assessed as inhibition of maximal electroshock-induced seizures after […]; type: functional
[15] = species on record: Mus musculus; test: Protective index, ratio of TD50 for albino mouse to anticonvulsant ED50 for albino mouse; type: functional
[16] = Behavioral toxicity in po dosed Sprague-Dawley albino rat after 0.25 to 4 hrs; type: organism-based; conditions: in vivo; in short: as §4
[17] = system: Mus musculus; test: Anticonvulsant activity in ip dosed albino mouse assessed as protection against 6 Hz electric shock-induced seizures after 0.5 hrs; type: functional
In short: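 Psychomotor 6 Hz (32 mA) seizure model in male albino Carworth Farms No. 1 mice given compound ip; ED50 in mg/kg.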

[18] = system: Rattus norvegicus; test: Anticonvulsant activity in po dosed Sprague-Dawley albino rat assessed as inhibition of maximal electroshock-induced seizures after 0.25 to 2 hrs; type: functional; in short: as §2
[19] = Toxicity in ip dosed albino mouse after […] by rotarod test; type: organism-based; conditions: in vivo
[20] = system: Rattus norvegicus; test: Anticonvulsant activity in po dosed Sprague-Dawley albino rat assessed as inhibition of maximal electroshock-induced seizures after 2 hrs; type: functional
[21] = Toxicity in ip dosed albino mouse by rotarod test; type: organism-based; conditions: in vivo
In short: (§6)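 Male albino Carworth Farms No. 1 mice dosed ip; neurological impairment by rotorod test at set times; TD50 (mg/kg) determined for compounds active in MES.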

[22] = system: Mus musculus; test: Anticonvulsant activity in ip dosed albino mouse assessed as inhibition of maximal electroshock-induced seizures after 1 hr; type: functional
In short: (§7)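 Male albino Carworth Farms No. 1 mice dosed intraperitoneally; screened via the NIH Anticonvulsant Screening Program. Protection scored as blocking of hind limb extension after maximal electroshock. Median effective dose (ED50, mg/kg) obtained in quantitative evaluations of active compounds. Rotorod test gave TD50 for neurological impairment, and PI = TD50/ED50.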

[23] = Toxicity in ip dosed albino mouse after 4 hrs by rotarod test; type: organism-based; conditions: in vivo; in short: as §6
[24] = as §3; type: organism-based; conditions: Sprague-Dawley, in vivo; in short: as §4
[25] = system: Rattus norvegicus; test: Anticonvulsant activity in po dosed Sprague-Dawley albino rat assessed as inhibition of maximal electroshock-induced seizures after 1 hr; type: functional; in short: as §2
[26] = system: Rattus norvegicus; test: Behavioral toxicity in po dosed Sprague-Dawley albino rat after 1 hr; type: organism-based; conditions: in vivo, 1 h; in short: as §4
[27] = system: Mus musculus; test: Anticonvulsant activity in ip dosed albino mouse assessed as inhibition of maximal electroshock-induced seizures; type: functional; in short: as §7

CC(=O)N[C@H](C)C(=O)NCc1ccc(OCc2cccc(F)c2)cc1
ED50 [1]: < 100 mg/kg
ED50 [2]: > 30 mg/kg
TD50 [3]: > 300 mg/kg
ED50 [4]: 31 mg/kg
ED50 [5]: 21 mg/kg
TD50 [6]: > 500 mg/kg
Ratio TD50/ED50 [7]: >16
Activity [8]: inactive
Activity [9]: inactive

COC[C@@H](NC(C)=O)C(=O)NCc1ccc(COCc2cccc(F)c2)cc1
ED50 [2]: 30 mg/kg
TD50 at 0.5 h [10]: 30 mg/kg

COCC(NCc1ccc(OCc2cccc(F)c2)cc1)C(N)=O (racemic)
ED50 [2]: 30 mg/kg
TD50 at 0.5 h [10]: 100 mg/kg
ED50 [11]: > 300 mg/kg

COC[C@@H](NC(C)=O)C(=O)NCc1ccccc1 [LACOSAMIDE]
TD50 [12]: > 500 mg/kg
Activity [8]: inactive
Activity [9]: inactive
Activity [13]: Active

COC[C@@H](NC(C)=O)C(=O)NCc1ccc(Oc2cccc(F)c2)cc1
ED50 [14]: 5.5 mg/kg
Ratio TD50/ED50 [15]: 4.2
TD50 [16]: > 10 mg/kg
ED50 [17]: 10 mg/kg
ED50 [18]: < 10 mg/kg

COC[C@@H](NC(C)=O)C(=O)NCc1ccc(COc2cccc(F)c2)cc1
ED50 [14]: 5.9 mg/kg
TD50 at […] [19]: 10 mg/kg
Ratio TD50/ED50 [15]: 1.8
ED50 [20]: 19 mg/kg
Ratio TD50/ED50 [7]: >21

CC(=O)NC(C(=O)NCc1ccccc1)c1ccco1 (racemic)
TD50 [21]: 40 mg/kg

COC[C@@H](NC(C)=O)C(=O)NCc1ccc(NCc2cccc(F)c2)cc1
ED50 [2]: 10 mg/kg
TD50 at 0.5 h [10]: 30 mg/kg

COC[C@@H](NC(C)=O)C(=O)NCc1ccc(C#Cc2cccc(F)c2)cc1
ED50 [1]: < 100 mg/kg
ED50 [22]: > 30 mg/kg
TD50 at 4 h [23]: 100 mg/kg
ED50 [4]: 1.4 mg/kg
TD50 at 4 h [24]: 63 mg/kg

COC[C@@H](NC(C)=O)C(=O)NCc1ccc(CCc2cccc(F)c2)cc1
ED50 [2]: 10 mg/kg
TD50 at 0.5 h [10]: 30 mg/kg
ED50 [25]: < 30 mg/kg
TD50 [26]: > 30 mg/kg

COC[C@@H](NC(C)=O)C(=O)NCc1ccc(OCCc2cccc(F)c2)cc1
ED50 [1]: 30 mg/kg
ED50 [2]: 30 mg/kg
TD50 at 0.5 h [10]: 30 mg/kg

NC(=O)C(NCc1ccc(OCc2cccc(F)c2)cc1)c1ccco1.O=C(O)C(=O)O (racemic)
ED50 [2]: 10 mg/kg
TD50 at 0.5 h [10]: 100 mg/kg
ED50 [11]: 100 mg/kg

COC[C@@H](NC(C)=O)C(=O)NCc1ccc(OCc2ccc(F)cc2)cc1
ED50 [2]: 10 mg/kg
TD50 at 0.5 h [10]: 30 mg/kg

C[C@H](NCc1ccc(OCc2cccc(F)c2)cc1)C(N)=O [SAFINAMIDE]
ED50 [27]: 8 mg/kg
TD50 [21]: 630 mg/kg
Ratio TD50/ED50 [15]: 78
Activity [8]: inactive
Activity [9]: inactive
ED50 [11]: 27 mg/kg
